From ChEMBL document CHEMBL1130267, “Regulation of retinoidal actions by diazepinylbenzoic acids. Retinoid synergists which activate the RXR-RAR heterodimers” (J Med Chem, 1997)

Key:
HL-60 [1] = experiment: Concentration which reduces by half the percentage of differentiated HL-60 cells induced by 1 x 10e-9 M Am80.; format: functional, cell-based; details: Homo sapiens
How it was run: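 Antagonism in HL-60 cells cotreated with 1 × 10^-9 M Am80 for 4 days, with Am80 alone and test compound alone run in parallel. Cells were seeded at about 8 × 10⁴/mL in RPMI1640/5% FBS, and compounds came from 2 mM ethanol stocks (final ethanol <0.5%). NBT reduction (0.2% NBT, 200 ng/mL TPA, 20 min, 37 °C) was counted on ≥200 cells. IC50 is the concentration halving the % of differentiated cells. Run at least twice.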

HL-60 [2] = experiment: Concentration which reduces by half the percentage of differentiated HL-60 cells; Inactive at 1 x 10e-6 M; format: functional, cell-based, Homo sapiens
[3] = biological target: T1, Retinoic acid receptor beta (Homo sapiens, UniProt P10826); experiment: Synergistic activity towards retinoic acid receptor-beta
T1 sequence (P10826 whole entry): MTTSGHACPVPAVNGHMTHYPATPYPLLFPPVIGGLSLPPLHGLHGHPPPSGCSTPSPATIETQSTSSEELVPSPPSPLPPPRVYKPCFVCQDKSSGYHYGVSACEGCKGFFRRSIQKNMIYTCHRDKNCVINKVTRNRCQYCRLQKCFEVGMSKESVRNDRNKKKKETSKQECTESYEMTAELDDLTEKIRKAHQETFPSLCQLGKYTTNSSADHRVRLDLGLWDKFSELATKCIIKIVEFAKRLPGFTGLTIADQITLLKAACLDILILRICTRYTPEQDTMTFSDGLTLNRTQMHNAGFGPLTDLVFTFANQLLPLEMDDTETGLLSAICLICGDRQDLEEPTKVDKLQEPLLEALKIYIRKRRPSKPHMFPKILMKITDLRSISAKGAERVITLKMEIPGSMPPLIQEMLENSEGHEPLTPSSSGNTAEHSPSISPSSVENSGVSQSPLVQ
How it was run: (§1)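 Filter binding competition on the MBP-fused RARβ ligand-binding domain against 20 nM [³H]Am80. The IC50 for halving specific binding was converted to Ki via Ki = IC50/(1 + [L]/Kd).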

[4] = biological target: T2, Retinoic acid receptor RXR-alpha (Homo sapiens, UniProt P19793); experiment: Synergistic activity towards retinoid X receptor-alpha
T2 sequence (P19793 whole entry): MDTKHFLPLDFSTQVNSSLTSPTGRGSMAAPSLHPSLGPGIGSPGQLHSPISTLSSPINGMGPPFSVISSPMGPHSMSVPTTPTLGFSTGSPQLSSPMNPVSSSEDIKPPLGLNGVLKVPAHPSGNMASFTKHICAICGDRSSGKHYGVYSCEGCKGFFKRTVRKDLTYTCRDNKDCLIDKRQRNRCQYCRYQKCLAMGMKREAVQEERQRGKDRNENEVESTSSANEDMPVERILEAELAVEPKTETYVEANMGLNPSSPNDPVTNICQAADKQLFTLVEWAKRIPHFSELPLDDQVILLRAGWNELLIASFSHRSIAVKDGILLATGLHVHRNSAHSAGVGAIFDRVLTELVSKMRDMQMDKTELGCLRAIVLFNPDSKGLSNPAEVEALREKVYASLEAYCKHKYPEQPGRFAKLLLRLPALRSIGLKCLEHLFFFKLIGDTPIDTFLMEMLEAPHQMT

[5] = biological target: T3, Retinoic acid receptor alpha (Homo sapiens, UniProt P10276); experiment: Synergistic activity towards retinoic acid receptor-alpha
T3 sequence (P10276 whole entry): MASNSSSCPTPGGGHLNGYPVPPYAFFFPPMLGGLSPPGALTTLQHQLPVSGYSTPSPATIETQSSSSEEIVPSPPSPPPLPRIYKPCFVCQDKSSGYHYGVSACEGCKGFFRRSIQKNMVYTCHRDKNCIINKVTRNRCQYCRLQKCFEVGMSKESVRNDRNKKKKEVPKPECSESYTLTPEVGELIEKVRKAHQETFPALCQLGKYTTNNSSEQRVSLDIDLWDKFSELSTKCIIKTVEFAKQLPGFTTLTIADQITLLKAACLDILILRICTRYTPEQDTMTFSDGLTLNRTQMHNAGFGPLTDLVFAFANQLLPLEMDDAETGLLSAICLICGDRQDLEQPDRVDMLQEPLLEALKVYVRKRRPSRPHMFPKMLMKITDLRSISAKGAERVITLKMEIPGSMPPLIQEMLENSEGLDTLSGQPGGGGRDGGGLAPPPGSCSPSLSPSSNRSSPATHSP
How it was run: (§2)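 Competitive nitrocellulose filter binding to recombinant RARα ligand-binding domain fused to maltose-binding protein, using 8 nM [³H]Am80 as tracer. IC50 for displacement of specific binding was converted to Ki by Ki = IC50/(1 + [L]/Kd).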

[6] = biological target: T4, Retinoic acid receptor RXR-gamma (Homo sapiens, UniProt P48443); experiment: Synergistic activity towards retinoid X receptor-gamma
T4 sequence (P48443 whole entry): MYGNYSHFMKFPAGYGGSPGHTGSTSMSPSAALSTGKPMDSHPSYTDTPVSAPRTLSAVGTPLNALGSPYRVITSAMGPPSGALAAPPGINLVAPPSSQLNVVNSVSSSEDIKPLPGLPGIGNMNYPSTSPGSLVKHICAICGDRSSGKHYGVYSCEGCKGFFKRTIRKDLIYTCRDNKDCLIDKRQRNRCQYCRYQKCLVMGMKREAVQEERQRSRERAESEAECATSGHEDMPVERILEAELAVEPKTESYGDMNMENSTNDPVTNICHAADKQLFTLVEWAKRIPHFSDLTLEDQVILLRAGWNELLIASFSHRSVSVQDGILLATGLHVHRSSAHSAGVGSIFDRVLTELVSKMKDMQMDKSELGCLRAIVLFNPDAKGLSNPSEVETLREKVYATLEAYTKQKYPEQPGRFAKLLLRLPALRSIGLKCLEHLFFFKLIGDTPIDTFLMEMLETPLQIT

[7] = biological target: T5, Retinoic acid receptor RXR-beta (Homo sapiens, UniProt P28702); experiment: Synergistic activity towards retinoid X receptor-beta
T5 sequence (P28702 whole entry): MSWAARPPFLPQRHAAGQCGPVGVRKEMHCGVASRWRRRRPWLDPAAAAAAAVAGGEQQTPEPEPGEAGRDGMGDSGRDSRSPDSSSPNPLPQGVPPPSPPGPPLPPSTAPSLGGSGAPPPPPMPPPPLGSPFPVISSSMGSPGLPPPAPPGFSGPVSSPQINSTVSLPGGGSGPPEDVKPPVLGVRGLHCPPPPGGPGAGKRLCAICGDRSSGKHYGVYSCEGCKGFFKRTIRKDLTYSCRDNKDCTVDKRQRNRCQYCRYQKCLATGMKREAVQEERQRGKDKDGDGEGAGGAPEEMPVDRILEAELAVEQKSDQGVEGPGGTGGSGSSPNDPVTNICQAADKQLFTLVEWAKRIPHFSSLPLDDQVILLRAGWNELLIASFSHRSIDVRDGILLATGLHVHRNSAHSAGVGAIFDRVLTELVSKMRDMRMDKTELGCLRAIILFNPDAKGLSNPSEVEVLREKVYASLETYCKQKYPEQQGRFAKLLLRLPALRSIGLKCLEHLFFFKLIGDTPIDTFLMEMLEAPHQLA

HL-60 [8] = experiment: Concentration of a compound which induces HL-60 cell differentiation to the extent of 50%; inactive below 1.0E-6M test compound; format: functional, cell-based, Homo sapiens
[9] = biological target: T5, Retinoic acid receptor RXR-beta; experiment: Antagonistic activity towards retinoid X receptor-beta; format: functional
[10] = biological target: T3, Retinoic acid receptor alpha; experiment: Antagonistic activity towards retinoic acid receptor-alpha; format: functional; how it was run: as §2
[11] = biological target: T2, Retinoic acid receptor RXR-alpha; experiment: Antagonistic activity towards retinoid X receptor-alpha; format: functional
[12] = biological target: T1, Retinoic acid receptor beta; experiment: Antagonistic activity towards retinoic acid receptor-beta; format: functional; how it was run: as §1
[13] = biological target: T6, Retinoic acid receptor gamma (Homo sapiens, UniProt P13631); experiment: Antagonistic activity towards retinoic acid receptor-gamma; format: functional
T6 sequence (P13631 whole entry): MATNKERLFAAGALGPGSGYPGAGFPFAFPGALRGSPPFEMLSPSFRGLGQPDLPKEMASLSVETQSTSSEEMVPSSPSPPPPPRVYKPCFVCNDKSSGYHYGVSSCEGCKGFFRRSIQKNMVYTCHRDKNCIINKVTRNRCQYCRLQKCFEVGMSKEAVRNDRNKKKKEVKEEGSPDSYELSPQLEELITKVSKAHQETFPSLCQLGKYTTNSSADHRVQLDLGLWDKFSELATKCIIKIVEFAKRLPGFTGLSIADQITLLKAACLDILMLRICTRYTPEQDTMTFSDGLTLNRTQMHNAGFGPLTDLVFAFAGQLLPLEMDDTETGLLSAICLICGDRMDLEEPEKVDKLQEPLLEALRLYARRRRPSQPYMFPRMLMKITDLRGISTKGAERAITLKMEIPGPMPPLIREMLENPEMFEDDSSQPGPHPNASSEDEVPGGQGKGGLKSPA
How it was run: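 Recombinant RARγ in a nitrocellulose filter competitive binding assay with 4 nM [³H]-9-cis-retinoic acid (diluted with cold ligand to 8 Ci/mmol). Ki = IC50/(1 + [L]/Kd).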

[14] = biological target: T4, Retinoic acid receptor RXR-gamma; experiment: Antagonistic activity towards retinoid X receptor-gamma; format: functional

SMILES: CN1c2cc3c(cc2N=C(c2ccc(C(=O)O)cc2)c2c1ccc1ccccc21)C(C)(C)CCC3(C)C
- IC50 (HL-60 [1]): 120 nM

SMILES: CC(C)c1cc2c(cc1C(C)C)N(C)c1ccccc1C(c1ccc(C(=O)O)cc1)=N2
- IC50 (HL-60 [2]): Not Active

SMILES: CC1(C)CCC(C)(C)c2cc3c(cc21)Cc1ccccc1N=C3c1ccc(C(=O)O)cc1
- Ki [3]: 810 nM
- Ki [4]: 1800 nM
- Ki [5]: 1600 nM
- Ki [6]: 1000 nM
- Ki [7]: 790 nM

SMILES: CN1c2ccc(C(C)(C)C)cc2N=C(c2ccc(C(=O)O)cc2)c2ccccc21
- IC50 (HL-60 [1]): > 1000 nM

SMILES: CN1c2cc3c(cc2N=C(c2ccc(C(=O)O)cc2)c2cc4c(cc21)C(C)(C)CCC4(C)C)C(C)(C)CCC3(C)C
- IC50 (HL-60 [1]): 830 nM

SMILES: CC1(C)CCC(C)(C)c2cc3c(cc21)NC(=O)CN=C3c1ccc(C(=O)O)cc1
- EC50 (HL-60 [8]): Not Active

SMILES: CN1c2cc3c(cc2N=C(c2ccc(C(=O)O)cc2)c2ccc4ccccc4c21)C(C)(C)CCC3(C)C
- Ki [9]: 1700 nM
- Ki [10]: 1300 nM
- Ki [11]: 3800 nM
- Ki [12]: 500 nM
- Ki [13]: 490 nM
- IC50 (HL-60 [1]): 36 nM
- Ki [14]: 1500 nM

SMILES: CN1c2ccccc2N=C(c2ccc(C(=O)O)cc2)c2cc3c(cc21)C(C)(C)CCC3(C)C
- Ki [3]: 680 nM
- Ki [4]: 1900 nM
- Ki [6]: 1000 nM
- Ki [7]: 640 nM

SMILES: CC1c2ccccc2N=C(c2ccc(C(=O)O)cc2)c2cc3c(cc21)C(C)(C)CCC3(C)C (centres undefined)
- Ki [5]: 2000 nM

SMILES: CC1(C)CCC(C)(C)c2cc3c(cc21)Oc1ccccc1N=C3c1ccc(C(=O)O)cc1
- Ki [3]: 320 nM
- Ki [4]: 3800 nM
- Ki [5]: 980 nM
- Ki [6]: 2100 nM
- Ki [7]: 1200 nM

SMILES: CN1c2ccccc2N=C(c2ccc(C(=O)O)cc2)c2cc(C(C)(C)C)ccc21
- EC50 (HL-60 [8]): Not Active

SMILES: CCCCCCCN1c2cc3c(cc2N=C(c2ccc(C(=O)O)cc2)c2ccccc21)C(C)(C)CCC3(C)C
- IC50 (HL-60 [1]): 210 nM

SMILES: CN1c2cc3c(cc2N=C(c2ccc(C(=O)O)cc2)c2ccc4cc5ccccc5cc4c21)C(C)(C)CCC3(C)C
- IC50 (HL-60 [1]): 320 nM

SMILES: CN1c2ccccc2N=C(c2ccc(C(=O)O)cc2)c2cc(-c3ccccc3)ccc21
- EC50 (HL-60 [8]): Not Active

SMILES: CN1c2cc3c(cc2N=C(c2ccc(C(=O)O)cc2)c2c1c1ccccc1c1ccccc21)C(C)(C)CCC3(C)C
- IC50 (HL-60 [1]): 350 nM

SMILES: CC1(C)CCC(C)(C)c2cc3c(cc21)Sc1ccccc1N=C3c1ccc(C(=O)O)cc1
- Ki [3]: 320 nM
- Ki [4]: 900 nM
- Ki [5]: 900 nM
- Ki [6]: 620 nM
- Ki [7]: 400 nM

SMILES: CCCN1c2cc3c(cc2N=C(c2ccc(C(=O)O)cc2)c2ccccc21)C(C)(C)CCC3(C)C
- IC50 (HL-60 [1]): 130 nM

SMILES: CN1c2ccccc2N=C(c2ccc(C(=O)O)cc2)c2ccccc21
- EC50 (HL-60 [8]): Not Active

SMILES: CN1c2ccccc2N=C(c2ccc(C(=O)O)cc2)c2cc(Br)ccc21
- EC50 (HL-60 [8]): Not Active

SMILES: CN1c2cc3c(cc2N=C(c2ccc(C(=O)O)cc2)c2ccccc21)C(C)(C)CCC3(C)C
- Ki [10]: 1400 nM
- Ki [12]: 220 nM
- IC50 (HL-60 [1]): 150 nM

SMILES: CN1c2ccc(C34CC5CC(CC(C5)C3)C4)cc2N=C(c2ccc(C(=O)O)cc2)c2ccccc21
- IC50 (HL-60 [2]): Not Active
